Data on 1 compound can be found in BindingDB's records for doi:10.1128/aac.00067-07 (Rutgers University, 2007).

Each structure is given as a SMILES string. Converted amounts (≈) assume the structure as drawn.

Assay [1] has as its target 1,3-beta-glucan synthase (Pichia kudriavzevii, UniProt Q4U2W2). Briefly: Inhibition of FKS1 from Candida krusei 98 isolate. In outline:
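Glucan synthase enzyme complex isolated from the pretreatment clinical strain Ck-98 and titrated with the echinocandin. Inhibition curves were fitted with a sigmoidal variable-slope dose-response model to give IC50 in ng/ml.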

Assay [2] concerns the target 1,3-beta-glucan synthase (Pichia kudriavzevii, UniProt Q4U2W2, F655C). Briefly: Inhibition of FKS1 T2080K mutant from Candida krusei 100 isolate. In outline:
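Glucan synthase enzyme complex isolated from posttreatment strain Ck-100. Caspofungin titrated against the enzyme. Inhibition curve fitted with a two-site competition algorithm to give IC50 in ng/ml.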

Sequence of 1,3-beta-glucan synthase (Pichia kudriavzevii, UniProt Q4U2W2) (Q4U2W2 whole entry): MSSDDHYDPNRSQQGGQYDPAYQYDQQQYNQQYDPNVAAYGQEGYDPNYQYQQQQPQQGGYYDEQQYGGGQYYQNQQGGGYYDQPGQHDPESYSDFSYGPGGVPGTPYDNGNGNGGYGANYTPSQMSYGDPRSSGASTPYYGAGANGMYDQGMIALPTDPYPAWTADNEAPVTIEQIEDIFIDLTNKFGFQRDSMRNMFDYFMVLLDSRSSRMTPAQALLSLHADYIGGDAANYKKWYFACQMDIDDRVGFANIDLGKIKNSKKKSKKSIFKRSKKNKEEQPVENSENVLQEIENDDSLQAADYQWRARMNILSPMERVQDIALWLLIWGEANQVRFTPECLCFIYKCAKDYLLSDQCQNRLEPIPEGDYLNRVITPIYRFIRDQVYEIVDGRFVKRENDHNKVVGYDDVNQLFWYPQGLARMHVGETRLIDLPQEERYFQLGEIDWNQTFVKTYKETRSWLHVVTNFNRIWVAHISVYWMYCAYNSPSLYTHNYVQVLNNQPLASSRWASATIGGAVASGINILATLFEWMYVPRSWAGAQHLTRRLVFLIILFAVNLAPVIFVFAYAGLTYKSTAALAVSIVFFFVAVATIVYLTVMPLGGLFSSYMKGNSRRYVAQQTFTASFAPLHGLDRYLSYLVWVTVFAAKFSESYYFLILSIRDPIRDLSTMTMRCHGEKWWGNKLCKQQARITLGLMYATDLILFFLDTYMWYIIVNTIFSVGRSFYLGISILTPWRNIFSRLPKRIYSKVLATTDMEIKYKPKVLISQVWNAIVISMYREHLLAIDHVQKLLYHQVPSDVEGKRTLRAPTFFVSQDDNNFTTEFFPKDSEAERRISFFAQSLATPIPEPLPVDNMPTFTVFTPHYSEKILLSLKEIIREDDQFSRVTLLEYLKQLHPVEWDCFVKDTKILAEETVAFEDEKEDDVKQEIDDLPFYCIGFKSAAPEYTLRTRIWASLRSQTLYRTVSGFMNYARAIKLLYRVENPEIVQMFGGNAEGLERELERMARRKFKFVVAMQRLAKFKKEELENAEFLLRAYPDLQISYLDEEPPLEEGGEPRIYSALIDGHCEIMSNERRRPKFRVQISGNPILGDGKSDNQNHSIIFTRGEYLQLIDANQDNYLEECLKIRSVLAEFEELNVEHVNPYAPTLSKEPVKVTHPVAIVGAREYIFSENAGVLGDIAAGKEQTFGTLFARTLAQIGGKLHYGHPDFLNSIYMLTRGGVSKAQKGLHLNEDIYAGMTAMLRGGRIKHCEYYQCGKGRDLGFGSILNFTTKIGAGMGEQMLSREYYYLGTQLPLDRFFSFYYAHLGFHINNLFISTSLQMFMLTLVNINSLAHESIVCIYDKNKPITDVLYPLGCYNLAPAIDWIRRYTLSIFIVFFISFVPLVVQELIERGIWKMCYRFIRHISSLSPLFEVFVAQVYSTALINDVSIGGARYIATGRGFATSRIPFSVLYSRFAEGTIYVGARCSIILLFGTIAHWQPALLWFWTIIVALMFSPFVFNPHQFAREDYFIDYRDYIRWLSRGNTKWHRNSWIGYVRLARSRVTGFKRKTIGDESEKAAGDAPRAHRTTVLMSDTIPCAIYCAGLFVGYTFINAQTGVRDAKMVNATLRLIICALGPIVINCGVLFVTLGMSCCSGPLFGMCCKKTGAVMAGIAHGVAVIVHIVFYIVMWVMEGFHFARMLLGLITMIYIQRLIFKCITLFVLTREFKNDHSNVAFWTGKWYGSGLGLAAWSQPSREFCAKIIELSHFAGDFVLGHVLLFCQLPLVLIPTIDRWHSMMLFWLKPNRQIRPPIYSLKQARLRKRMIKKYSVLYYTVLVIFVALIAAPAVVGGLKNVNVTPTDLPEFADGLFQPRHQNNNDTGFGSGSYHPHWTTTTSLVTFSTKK
Sequence of 1,3-beta-glucan synthase (Pichia kudriavzevii, UniProt Q4U2W2, F655C) (Q4U2W2 entry or part of it F655C): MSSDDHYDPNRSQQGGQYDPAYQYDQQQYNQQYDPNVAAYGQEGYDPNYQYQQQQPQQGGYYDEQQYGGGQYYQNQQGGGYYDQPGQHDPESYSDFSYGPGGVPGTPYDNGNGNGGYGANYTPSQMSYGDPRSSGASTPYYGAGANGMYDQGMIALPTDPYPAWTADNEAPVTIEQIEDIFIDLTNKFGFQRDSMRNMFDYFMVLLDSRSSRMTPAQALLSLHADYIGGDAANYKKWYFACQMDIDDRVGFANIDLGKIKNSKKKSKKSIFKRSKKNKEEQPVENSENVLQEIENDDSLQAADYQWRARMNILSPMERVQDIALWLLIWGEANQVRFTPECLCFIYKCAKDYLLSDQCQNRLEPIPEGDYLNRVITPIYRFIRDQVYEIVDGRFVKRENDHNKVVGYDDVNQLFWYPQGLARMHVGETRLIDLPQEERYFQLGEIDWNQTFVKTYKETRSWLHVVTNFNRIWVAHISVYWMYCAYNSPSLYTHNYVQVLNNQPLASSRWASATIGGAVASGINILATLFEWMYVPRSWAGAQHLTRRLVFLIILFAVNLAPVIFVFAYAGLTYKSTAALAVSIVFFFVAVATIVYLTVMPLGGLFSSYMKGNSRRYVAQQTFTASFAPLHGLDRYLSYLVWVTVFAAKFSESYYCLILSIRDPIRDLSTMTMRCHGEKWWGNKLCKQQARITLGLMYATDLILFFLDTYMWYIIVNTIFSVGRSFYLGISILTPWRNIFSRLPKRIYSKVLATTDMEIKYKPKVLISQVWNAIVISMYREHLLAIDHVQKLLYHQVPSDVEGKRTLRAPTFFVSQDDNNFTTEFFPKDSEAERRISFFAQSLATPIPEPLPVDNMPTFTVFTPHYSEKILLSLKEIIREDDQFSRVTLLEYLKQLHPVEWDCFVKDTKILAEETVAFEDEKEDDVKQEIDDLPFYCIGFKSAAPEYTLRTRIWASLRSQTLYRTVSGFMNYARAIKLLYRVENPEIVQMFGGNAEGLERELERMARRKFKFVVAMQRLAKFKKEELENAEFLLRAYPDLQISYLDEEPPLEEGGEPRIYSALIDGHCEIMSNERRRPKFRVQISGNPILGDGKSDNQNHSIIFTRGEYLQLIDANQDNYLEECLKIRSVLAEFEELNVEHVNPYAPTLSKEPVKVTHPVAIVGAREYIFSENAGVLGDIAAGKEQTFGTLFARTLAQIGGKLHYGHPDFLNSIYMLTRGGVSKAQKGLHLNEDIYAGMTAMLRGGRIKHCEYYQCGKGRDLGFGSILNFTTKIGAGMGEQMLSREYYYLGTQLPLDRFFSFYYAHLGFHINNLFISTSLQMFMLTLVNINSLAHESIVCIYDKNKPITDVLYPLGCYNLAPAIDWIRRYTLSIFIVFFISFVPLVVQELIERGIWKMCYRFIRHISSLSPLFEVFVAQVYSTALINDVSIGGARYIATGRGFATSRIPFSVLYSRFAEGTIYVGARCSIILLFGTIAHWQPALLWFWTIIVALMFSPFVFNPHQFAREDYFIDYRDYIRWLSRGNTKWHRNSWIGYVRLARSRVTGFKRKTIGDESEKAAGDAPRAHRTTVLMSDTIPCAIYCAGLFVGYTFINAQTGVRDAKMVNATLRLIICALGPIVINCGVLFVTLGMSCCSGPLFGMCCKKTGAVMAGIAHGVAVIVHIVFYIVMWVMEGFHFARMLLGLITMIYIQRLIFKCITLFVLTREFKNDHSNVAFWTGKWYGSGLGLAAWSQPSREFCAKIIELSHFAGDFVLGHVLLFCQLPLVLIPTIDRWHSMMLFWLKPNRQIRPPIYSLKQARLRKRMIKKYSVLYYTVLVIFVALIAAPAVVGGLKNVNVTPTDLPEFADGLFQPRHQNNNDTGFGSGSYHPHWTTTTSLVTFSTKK

By IC50 is commonly meant the concentration that gives 50% inhibition. As to `CCC(C)CC(C)CCCCCCCCC(=O)N[C@H]1C[C@@H](O)[C@@H](NCCN)NC(=O)[C@@H]2[C@@H](O)CCN2C(=O)[C@H]([C@H](O)CCN)NC(=O)[C@H]([C@H](O)[C@@H](O)c2ccc(O)cc2)NC(=O)[C@@H]2C[C@@H](O)CN2C(=O)[C@H]([C@@H](C)O)NC1=O` (some centres not stated) [CHEBI:474180], the IC50 came to 0.0068 µg/mL (≈ 0.00622 µM) against 1,3-beta-glucan synthase [1] and 3.94 µg/mL (≈ 3.61 µM) against 1,3-beta-glucan synthase [2].
